The target of this assay is Sigma 2 receptor. The assay is described as follows: Binding affinity for sigma 2 opioid receptor, measured on rat liver membranes using [3H]- DTG as radioligand in the presence of (+)-pentazocine. Details: species or system Membrane. The method, boiled down: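 Rat liver P2 membranes (male Sprague-Dawley, 300-350 g; 35 µg protein) incubated with 3 nM [3H]DTG plus 100 nM (+)-pentazocine masking σ1 sites, in 50 mM Tris-HCl pH 8.0, 120 min, 25 °C. Test compounds at 0.005-1000 nM (eight concentrations). Nonspecific binding defined with 5 µM DTG. Filtration, scintillation counting. IC50 by nonlinear regression, generally in triplicate. Ki from at least three experiments.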

The Ki is a measure of affinity in units of concentration, obtained from inhibition or displacement. For the compound `O=C(Cc1ccccc1F)NC1CCN(Cc2ccc(I)cc2)CC1`, the Ki was 233 nM. Under `O=C(Cc1ccccc1)NC1CCN(Cc2ccccc2F)CC1` stands 683 nM; under `O=C(Cc1cccc(F)c1)NC1CCN(Cc2cccc(I)c2)CC1`, 50.3 nM. Under `COc1ccc2c(c1)C(CC(=O)NC1CCN(Cc3ccccc3)CC1)CC2=O` (stereo not given) stands 416 nM; under `OC(CCCN1CCC(O)(c2ccc(Cl)cc2)CC1)c1ccc(F)cc1` (stereo not given) [HYDROXYHALOPERIDOL], 28.6 nM; under `O=C(Cc1cc(=O)oc2cc(O)ccc12)NC1CCN(Cc2ccccc2)CC1`, above 1000 nM. For `O=C(Cc1cccc(Cl)c1)NC1CCN(Cc2ccc(F)cc2)CC1` the value was 9.38 nM; for `O=C(Cc1cccc(Cl)c1)NC1CCN(Cc2cccc(I)c2)CC1`, 30.3 nM. With `O=C(Cc1ccccc1)NC1CCN(Cc2ccccc2C(F)(F)F)CC1`, the inhibition constant Ki is above 1000 nM. For `O=C(Cc1cccc2ccccc12)NC1CCN(Cc2ccccc2)CC1` the value was 39.4 nM; for `O=C(Cc1ccccc1)NC1CCN(Cc2cccc(I)c2)CC1`, 191 nM. Take `O=C(Cc1ccsc1)NC1CCN(Cc2ccccc2)CC1`: the Ki worked out at 337 nM.

On to `O=C(Cc1ccccc1)NC1CCN(Cc2ccc3ccccc3c2)CC1`, for which the Ki was found to be 189 nM.

Regarding `O=C(Cc1cccc(F)c1)NC1CCN(Cc2ccc(F)cc2)CC1`, the Ki stood at 31 nM. For `O=C(Cc1ccccc1)NC1CCN(Cc2ccc(F)c(F)c2)CC1` the value was 232 nM. For `O=C(Cc1cccc(Br)c1)NC1CCN(Cc2ccc(I)cc2)CC1` the value was 90.3 nM; for `O=C(CSc1ncccn1)NC1CCN(Cc2ccccc2)CC1`, above 1000 nM.

As for `O=C(Cc1ccccn1)NC1CCN(Cc2ccccc2)CC1`, the Ki is above 1000 nM. As to `O=C(Cc1ccccc1)NC1CCN(Cc2ccc(Cl)c(Cl)c2)CC1`, the Ki came to 423 nM.

`O=C(Nc1cccc2ccccc12)NC1CCN(Cc2ccccc2)CC1`: the Ki worked out at 25 nM. As to `O=C(Cc1cccnc1)NC1CCN(Cc2ccccc2)CC1`, the Ki is above 1000 nM. Under `O=C(Cc1cccc(Br)c1)NC1CCN(Cc2cccc(I)c2)CC1` stands 59.3 nM; under `O=C(Cc1ccccc1)NC1CCN(Cc2ccc(F)cc2)CC1`, 82.9 nM. For `O=C(Cc1ccc2ccccc2c1)NC1CCN(Cc2ccccc2)CC1` the value was 112 nM; for `O=C(Cc1ccc(I)cc1)NC1CCN(Cc2ccccc2)CC1`, 61.3 nM. As for `O=C(Cc1c[nH]cn1)NC1CCN(Cc2ccccc2)CC1`, the Ki is above 1000 nM. Under `O=C(Cc1cccs1)NC1CCN(Cc2ccccc2)CC1` stands 393 nM. For `O=C(Cc1cccc(Br)c1)NC1CCN(Cc2ccc(F)cc2)CC1` the value was 6.06 nM. For `O=C(Cc1ccccc1)NC1CCN(Cc2ccc3c(c2)OCO3)CC1` the value was 171 nM; for `O=C(Cc1cccc(Cl)c1)NC1CCN(Cc2ccc(I)cc2)CC1`, 257 nM.

Consider `O=C(Cc1ccncc1)NC1CCN(Cc2ccccc2)CC1`, for which the inhibition constant (Ki) was above 1000 nM.

Consider `O=C(Cc1ccccc1F)NC1CCN(Cc2ccc(F)cc2)CC1`, for which the Ki is 140 nM. In the case of `COc1ccc2[nH]cc(CC(=O)NC3CCN(Cc4ccccc4)CC3)c2c1`, the Ki was above 1000 nM. For `O=C(Cc1ccccc1)NC1CCN(Cc2ccccc2)CC1` the value was 240 nM. For `O=C(Cc1ccccc1)NC1CCN(Cc2cccc(F)c2)CC1` the value was above 1000 nM; for `O=C(Cc1ccccc1)NC1CCN(Cc2ccc(C(F)(F)F)cc2)CC1`, 300 nM; for `O=C(Cc1ccccc1)NC1CCN(CCc2ccccc2)CC1`, 107 nM. For `O=C(Cc1cccc(F)c1)NC1CCN(Cc2ccc(I)cc2)CC1` the value was 168 nM; for `O=C(Cc1ccccc1)NC1CCN(Cc2ccc([N+](=O)[O-])cc2)CC1`, 319 nM. Consider `O=C(Cc1ccccc1)NC1CCN(Cc2ccccc2I)CC1`, for which the Ki worked out at 631 nM. Under `O=C(Cc1ccccc1)NC1CCN(Cc2cccc(C(F)(F)F)c2)CC1` stands 513 nM; under `O=C(Cc1c[nH]c2ccc(Br)cc12)NC1CCN(Cc2ccccc2)CC1`, 678 nM.

Regarding `O=C(Cc1ccccc1F)NC1CCN(Cc2cccc(I)c2)CC1`, the Ki came out at 181 nM. Under `O=C(Cc1c[nH]c2ccccc12)NC1CCN(Cc2ccccc2)CC1` stands above 1000 nM; under `O=C(Cc1ccccc1)NC1CCN(Cc2ccc(I)cc2)CC1`, 694 nM.

Values taken from ChEMBL document CHEMBL1134305, “Synthesis and structure-activity relationships of N-(1-benzylpiperidin-4-yl)arylacetamide analogues as potent sigma1 receptor ligands” (J Med Chem, 2001).
